The values that follow come from ChEMBL document CHEMBL1134596, “Synthesis and conformational analysis of fusidic acid side chain derivatives in relation to antibacterial activity” (2001).

Each structure is given as a SMILES string. Values after ≈ are worked out from the molar mass of the structure shown.

Common to all, as to assay type: functional
Experiment [1] has as its system Staphylococcus epidermidis. In words: Minimum inhibitory concentration against Staphylococcus epidermidis ATCC 12228. Summed up:
(§1)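 Agar cup diffusion assay. Colonies from a fresh overnight culture were suspended in saline to 0.5 McFarland (10^8 CFU/mL). Mueller Hinton agar at 48 °C was seeded at 10^6 CFU/mL and poured, and holes were cut in it. Each hole received sample from a six-step dilution series between 0.25 and 125 µg/mL. After incubation, inhibition zone diameters were measured with an electronic caliper to estimate the MIC.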

Experiment [2] relates to Enterococcus faecium. As to the kind of experiment: Minimum inhibitory concentration against Streptococcus faecium EI 119. Summed up: (§2)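 Streptococcal MICs were estimated by agar cup diffusion in Mueller Hinton agar supplemented with 5% sheep blood. The agar was seeded at 48 °C with 10^6 CFU/mL from a saline suspension at 0.5 McFarland. Cut holes were filled from six dilutions spanning 0.25–125 µg/mL. After incubation, growth-inhibition zone diameters were read with an electronic caliper.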

For experiment [3], the system named is Corynebacterium xerosis. As to the kind of experiment: Minimum inhibitory concentration against Corynebacterium xerosis NCTC 9755. Summed up:
as §1

Experiment [4] concerns Cutibacterium acnes. As to the kind of experiment: Minimum inhibitory concentration against Propionibacterium acnes NCTC 737. Summed up:
as §1

The subject of experiment [5] is Staphylococcus aureus. In words: Minimum inhibitory concentration against Staphylococcus aureus ATCC 6538P. Summed up:
as §1

For experiment [6], the system named is Escherichia coli. In words: Minimum inhibitory concentration against Escherichia coli HA 44. Summed up:
as §1

The test system of experiment [7] is Clostridium perfringens. As to the kind of experiment: Minimum inhibitory concentration against Clostridium perfringens KT 13. Summed up:
(§3)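 MIC by agar cup diffusion. Colonies from fresh overnight culture were suspended in saline to 0.5 McFarland (10^8 CFU/mL), and molten Mueller Hinton agar at 48 °C was seeded at 10^6 CFU/mL and poured. Wells each received 200 µL of one of six dilutions spanning 0.25–125 µg/mL. After incubation, inhibition zone diameters were measured by caliper. Strains came from ATCC or in-house clinical isolates.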

Experiment [8] concerns Micrococcus luteus. In words: Minimum inhibitory concentration against Micrococcus luteus ATCC 9341. Summed up: as §1
The test system of experiment [9] is Staphylococcus aureus. As to the kind of experiment: Minimum inhibitory concentration against Staphylococcus aureus ATCC 2977. Summed up: as §3
A short description of experiment [10]: Minimum inhibitory concentration against Streptococcus. species EF 6. Particulars: Bacteria. Summed up:
as §2

The test system of experiment [11] is Staphylococcus aureus. In words: Minimum inhibitory concentration against Staphylococcus aureus ATCC 29213. Summed up: as §1
Experiment [12] relates to Staphylococcus aureus. As to the kind of experiment: Minimum inhibitory concentration against meticilline resistant Staphylococcus aureus CJ 232. Summed up:
as §3

Experiment [13] has as its system Streptococcus salivarius. As to the kind of experiment: Minimum inhibitory concentration against Streptococcus salivarius EG 7 (gr.A). Summed up:
as §2

For experiment [14], the system named is Staphylococcus aureus. As to the kind of experiment: Minimum inhibitory concentration against meticilline and rifampicin resistant Staphylococcus aureus CJ 234. Summed up:
as §3

The test system of experiment [15] is Staphylococcus aureus. As to the kind of experiment: Minimum inhibitory concentration against meticilline and fus resistant Staphylococcus aureus CJ 234. Summed up: as §3
Experiment [16] concerns Streptococcus thermophilus. As to the kind of experiment: Minimum inhibitory concentration against Streptococcus thermophilus EG 5. Summed up:
as §2

Experiment [17] in a line: Minimum inhibitory concentration against Saccharomyces cerevisiae ZZ 7.
Experiment [18] concerns Streptococcus pyogenes. In words: Minimum inhibitory concentration against Streptococcus pyogenes EC. Summed up:
as §2

Experiment [19] deals with Candida albicans. As to the kind of experiment: Minimum inhibitory concentration against Candida albicans ATCC 10231.
The test system of experiment [20] is Bacillus cereus. As to the kind of experiment: Minimum inhibitory concentration against Bacillus cereus ATCC 10876. Summed up:
as §1

The test system of experiment [21] is Aspergillus niger. In words: Minimum inhibitory concentration against Aspergillus niger ATCC 16404.
Experiment [22] has as its system Streptococcus equi subsp. zooepidemicus. In words: Minimum inhibitory concentration against Streptococcus zooepidermidis ED (gr.C). Summed up: as §2

As usually defined, the MIC is the lowest concentration that inhibits growth of the organism. A low value points to greater potency. As for `CC(=O)O[C@H]1C[C@@]2(C)[C@@H](CC(O)[C@H]3[C@@]4(C)CCC(O)C(C)[C@@H]4CC[C@]32C)/C1=C(\CCC=C(C)C)C(=O)O` (some centres not stated), the MIC in experiment [1] is 0.0007 µg/mL (≈ 0.00135 µM); in experiment [2], 0.01 µg/mL (≈ 0.0194 µM); in experiment [3], 0.01 µg/mL (≈ 0.0194 µM); in experiment [4], 0.003 µg/mL (≈ 0.00581 µM); in experiment [5] it was 0.007 µg/mL (≈ 0.0135 µM); in [6], above 125 µg/mL. In addition, the MIC in experiment [7] stood at 16 µg/mL (≈ 31 µM); in [8], 1 µg/mL (≈ 1.94 µM); in experiment [9] it was 0.006 µg/mL (≈ 0.0116 µM); in [10], 4 µg/mL (≈ 7.74 µM); in experiment [11] it was 0.007 µg/mL (≈ 0.0135 µM); in experiment [12], 0.015 µg/mL (≈ 0.029 µM). Also, the MIC in [13] is 4 µg/mL (≈ 7.74 µM); in experiment [14], 0.006 µg/mL (≈ 0.0116 µM); in [15], above 125 µg/mL; in experiment [16] it was 4 µg/mL (≈ 7.74 µM); in [17], 4 µg/mL (≈ 7.74 µM); in [18], 4 µg/mL (≈ 7.74 µM). The MIC in experiment [19] is 16 µg/mL (≈ 31 µM); in experiment [20], 4 µg/mL (≈ 7.74 µM); in experiment [21], 16 µg/mL (≈ 31 µM); in experiment [22], 16 µg/mL (≈ 31 µM).

For the molecule `CC(=O)O[C@H]1C[C@@]2(C)C(CC(O)[C@H]3[C@@]4(C)CCC(O)C(C)C4CC[C@@]32C)C1[C@@H](CCC=C(C)C)C(=O)O` (some centres not stated), the MIC is above 125 µg/mL in experiment [1]; above 125 µg/mL in experiment [2]; above 125 µg/mL in experiment [3]; 4 µg/mL (≈ 7.71 µM) in [4]; above 125 µg/mL in experiment [5]; above 125 µg/mL in experiment [6]. Besides, the MIC in experiment [7], in [8], in experiment [9], in experiment [10], in experiment [11] and in [12] was above 125 µg/mL each time. Moreover, the MIC in experiment [13], in [14], in experiment [15], in [16], in experiment [17] and in [18] was above 125 µg/mL throughout. Also, the MIC in experiment [19], in experiment [20] and in experiment [22] was above 125 µg/mL throughout.

`CC(=O)O[C@H]1C[C@@]2(C)C(CC(O)[C@H]3[C@@]4(C)CCC(O)C(C)C4CC[C@@]32C)[C@@H]1[C@H](CCCC(C)C)C(=O)O` (some centres not stated): the MIC in [1] was 3.8 µg/mL (≈ 7.3 µM); in [2] it was 16 µg/mL (≈ 30.7 µM); in [3], 4 µg/mL (≈ 7.68 µM); in experiment [4] it was 4 µg/mL (≈ 7.68 µM); in [5], 4 µg/mL (≈ 7.68 µM); in experiment [6], above 125 µg/mL. In addition, the MIC in experiment [7] was above 125 µg/mL; in experiment [8], above 125 µg/mL; in experiment [9], 4 µg/mL (≈ 7.68 µM); in experiment [10] it was above 125 µg/mL; in [11] it was 2 µg/mL (≈ 3.84 µM); in experiment [12], 4 µg/mL (≈ 7.68 µM). The MIC is above 125 µg/mL in experiment [13]; 0.9 µg/mL (≈ 1.73 µM) in [14]; above 125 µg/mL in [15]; above 125 µg/mL in [16]; above 125 µg/mL in experiment [17]; above 125 µg/mL in experiment [18]. Besides, the MIC in [19] was above 125 µg/mL; in experiment [20] it was above 125 µg/mL; in experiment [21] it was 16 µg/mL (≈ 30.7 µM); in [22], above 125 µg/mL.

For the molecule `CC(=O)O[C@H]1C[C@@]2(C)C(CC(O)[C@H]3[C@@]4(C)CCC(O)C(C)C4CC[C@]32C)C1[C@H](CCC=C(C)C)C(=O)O` (some centres not stated), the MIC was 0.01 µg/mL (≈ 0.0193 µM) in experiment [1]; 0.025 µg/mL (≈ 0.0482 µM) in experiment [2]; 0.03 µg/mL (≈ 0.0578 µM) in [3]; 0.03 µg/mL (≈ 0.0578 µM) in experiment [4]; 0.012 µg/mL (≈ 0.0231 µM) in experiment [5]; above 125 µg/mL in experiment [6]. Besides, the MIC in [7] amounted to 16 µg/mL (≈ 30.8 µM); in experiment [8] it was 1 µg/mL (≈ 1.93 µM); in experiment [9], 0.03 µg/mL (≈ 0.0578 µM); in [10] it was 4 µg/mL (≈ 7.71 µM); in experiment [11], 0.01 µg/mL (≈ 0.0193 µM); in experiment [12], 0.03 µg/mL (≈ 0.0578 µM). Besides, the MIC in experiment [13] is 4 µg/mL (≈ 7.71 µM); in experiment [14], 0.03 µg/mL (≈ 0.0578 µM); in [15], above 125 µg/mL; in experiment [16] it was 16 µg/mL (≈ 30.8 µM); in experiment [17], 4 µg/mL (≈ 7.71 µM); in experiment [18], 16 µg/mL (≈ 30.8 µM). Moreover, the MIC in experiment [19] is 64 µg/mL (≈ 123 µM); in experiment [20] it was 1 µg/mL (≈ 1.93 µM); in [21], 64 µg/mL (≈ 123 µM); in experiment [22], 16 µg/mL (≈ 30.8 µM).
